Reference: publication PMC7613447 (Bioorganic & medicinal chemistry, 2022)
pEC50, pIC50: −log10 of the molar value. Each block holds one compound with its values, some of them ahead of it. Where a SMILES comes first, the peptide text is derived from it. [ ]: non-standard residue; d: D form. 1Nal = N[C@@H](Cc1cccc2ccccc12)C(=O)O; 2Nal = N[C@@H](Cc1ccc2ccccc2c1)C(=O)O

Columns and labels:
PP1 = PP1 (Homo sapiens, UniProt P62136); assay: ALPHA assay, competition with Biotin-PDP2 for the RVxF binding site of His-PP1
Outline: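 Competition binding with 200 nM His-PP1 and 67 nM biotin-PDP2 in 50 mM Tris-Cl pH 7.5, 150 mM NaCl, 0.05% Tween 20, 1 mM MnCl₂, 0.1% BSA. Serial dilutions of test compound were added for 60 min at rt. Streptavidin-donor and anti-His-acceptor beads (5 μg/ml final) were then added for 90 min at rt in the dark. Excitation was 680 nm, emission 570 nm. The non-specific control used 22 nM GST(His-biotin).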

PP1 and Inhibitor 2 = PP1 and Inhibitor 2 (Homo sapiens, UniProt P62136); assay: Disruption of the interaction between PP1 and Inhibitor 2; format: biochemical; details: for EC50 of the disruption of the interaction between PP1 and Inhibitor 2: starting at 50% inhibition of PP1 with I2, DiFMUP as substrate; for activity in disrupting PP1:I2 (in words): in vitro, Table 1 conditions; for PP1 activity reached (efficacy): maximum of dose-response, around 50% starting inhibition (Supp. Fig. 2E, F)
HeLa cells = assay: Calcium release assay, Fluo-4 imaging in intact HeLa cells; format: cell-based; details: Fluo-4, Ca^2+-containing imaging buffer
Outline: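 HeLa Kyoto cells were grown in low-glucose DMEM with 10% FBS, penicillin/streptomycin and L-glutamine at 37 °C, 5% CO₂, then seeded in chamber slides the day before imaging (~80% confluent). Cells were loaded with 0.5 μM Fluo-4 in HEPES pH 7.4 imaging buffer containing 1.2 mM CaCl₂ for 30 min at rt, then washed. Confocal imaging used ex 488/em 516 nm: 2 min baseline, then 30 min after compound addition. Buffer and a PP1-disrupting peptide served as controls. Responding cells were counted.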

PP1 by I2 = details: starting inhibition of PP1 by I2 of 50%; cited from earlier work

Chain of PP1 and Inhibitor 2 (P62136 whole entry): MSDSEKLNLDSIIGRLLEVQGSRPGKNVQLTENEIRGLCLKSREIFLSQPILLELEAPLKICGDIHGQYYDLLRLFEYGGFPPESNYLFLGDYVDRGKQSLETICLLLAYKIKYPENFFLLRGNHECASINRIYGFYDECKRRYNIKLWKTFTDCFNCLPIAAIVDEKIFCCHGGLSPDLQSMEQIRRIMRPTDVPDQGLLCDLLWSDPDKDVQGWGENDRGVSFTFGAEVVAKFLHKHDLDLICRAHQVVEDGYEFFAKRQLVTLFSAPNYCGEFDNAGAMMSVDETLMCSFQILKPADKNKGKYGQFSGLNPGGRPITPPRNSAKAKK
Chain of PP1 (P62136 whole entry): as above

Compound: CC(C)[C@H](NC(=O)[C@@H](N)CCCNC(=N)N)C(=O)N[C@H](C(=O)N[C@@H](Cc1ccccc1)C(=O)O)[C@@H](C)O [Compound 1, RVTF] (H-RVTF-OH)
- pIC50 (PP1): 3.91

Compound: CC[C@H](C)[C@H](NC(=O)[C@@H](N)CCCNC(=N)N)C(=O)N[C@H](C(=O)N[C@@H](Cc1ccccc1)C(=O)O)[C@@H](C)O [Compound 3, RITF] (H-RITF-OH)
- EC50 of the disruption of the interaction between PP1 and Inhibitor 2 (PP1 and Inhibitor 2): Slightly active at 500 μM

Compound: CC(C)C[C@H](NC(=O)[C@@H](N)CCCNC(=N)N)C(=O)N[C@H](C(=O)N[C@@H](Cc1ccccc1)C(=O)O)[C@@H](C)O [Compound 4, RLTF] (H-RLTF-OH)
- EC50 of the disruption of the interaction between PP1 and Inhibitor 2 (PP1 and Inhibitor 2): Slightly active at 500 μM

Compound: CC(C)[C@H](NC(=O)[C@@H](N)CCCNC(=N)N)C(=O)NCC(=O)N[C@@H](Cc1ccccc1)C(=O)O [Compound 6, RVGF] (H-RVGF-OH)
- EC50 of the disruption of the interaction between PP1 and Inhibitor 2 (PP1 and Inhibitor 2): Slightly active at 500 μM

Compound: CC(C)[C@H](NC(=O)[C@@H](NC(=O)[C@@H](N)CCCNC(=N)N)C(C)C)C(=O)N[C@@H](Cc1ccccc1)C(=O)O [Compound 7, RVVF] (H-RVVF-OH)
- EC50 of the disruption of the interaction between PP1 and Inhibitor 2 (PP1 and Inhibitor 2): Slightly active at 500 μM

Compound: CC(C)[C@H](NC(=O)[C@@H](N)CCCNC(=N)N)C(=O)N[C@@H](CCC(=O)O)C(=O)N[C@@H](Cc1ccccc1)C(=O)O [Compound 13, RVEF] (H-RVEF-OH)
- EC50 of the disruption of the interaction between PP1 and Inhibitor 2 (PP1 and Inhibitor 2): Slightly active at 500 μM

- activity in disrupting PP1:I2 (in words) (PP1 and Inhibitor 2): inactive
Compound: CC(C)[C@H](NC(=O)[C@@H](NC(=O)[C@@H](N)Cc1ccccc1)[C@@H](C)O)C(=O)N[C@@H](CCCNC(=N)N)C(=O)O [Compound 25, FTVR] (H-FTVR-OH)

Compound: CC(C)[C@@H](NC(=O)[C@@H](Cc1c[nH]cn1)NC(=O)[C@H](N)Cc1ccccc1)C(=O)N[C@H](CCCNC(=N)N)C(=O)O [Compound 27, dFdHdVdR]
- EC50 of the disruption of the interaction between PP1 and Inhibitor 2 (PP1 and Inhibitor 2): Slightly active at 500 μM

- activity in disrupting PP1:I2 (in words) (PP1 and Inhibitor 2): inactive
Compound: CC(=O)N[C@@H](CCCNC(=N)N)C(=O)N[C@H](C(=O)N[C@H](C(=O)N[C@@H](Cc1ccccc1)C(=O)O)[C@@H](C)O)C(C)C [Compound 28, Ac-RVTF] (Ac-RVTF-OH)

- PP1 activity reached (efficacy) (PP1 and Inhibitor 2): around 80%
Compound: CC(C)[C@H](NC(=O)[C@H](CCCNC(=N)N)NC(=O)[C@@H](N)CCCCN)C(=O)N[C@@H](Cc1c[nH]cn1)C(=O)N[C@@H](Cc1cccc2ccccc12)C(N)=O [Compound 48, KRVH-(1-NaI)-NH2] (H-KRVH[1Nal]-NH2)

- PP1 activity reached (efficacy) (PP1 and Inhibitor 2): around 80%
Compound: CC(C)[C@H](NC(=O)[C@H](CCCNC(=N)N)NC(=O)[C@@H](N)CCCCN)C(=O)N[C@@H](Cc1c[nH]cn1)C(=O)N[C@@H](Cc1ccc2ccccc2c1)C(N)=O [Compound 49, KRVH-(2-NaI)-NH2] (H-KRVH[2Nal]-NH2)

Compound: Ac-KRVHF-NH2 [Compound 34, Ac-KRVHF-NH2]
- calcium spiking in living HeLa cells (in words) (HeLa cells): inactive

Compound: RKIQFT
- pEC50 (PP1 by I2): 4.27
